Measured values published in ChEMBL document CHEMBL3259728, “Design, synthesis and biological evaluation of some novel substituted quinazolines as antitumor agents” (2014).

Key:
Assay type in all cases: functional
[1] = test system: SNB-19; experiment: Growth inhibition of human SNB19 cells assessed as cell growth at 10^-4 M after 48 hrs by SRB assay; conditions: SNB-19, 48 h, read-out: Activity
[2] = Growth inhibition of human HOP92 cells assessed as cell growth at 10^-4 M after 48 hrs by SRB assay; conditions: HOP-92, 48 h, read-out: Activity
[3] = test system: HOP-62; experiment: Growth inhibition of human HOP62 cells assessed as cell growth at 10^-8 M after 48 hrs by SRB assay; conditions: HOP-62, 48 h, read-out: Activity
[4] = test system: MCF7; experiment: Growth inhibition of human MCF7 cells assessed as cell growth at 10^-6 M after 48 hrs by SRB assay; conditions: MCF7, 48 h, read-out: Activity
[5] = test system: Malme-3M; experiment: Growth inhibition of human MALME-3M cells assessed as cell growth at 10^-4 M after 48 hrs by SRB assay; conditions: read-out: Activity
[6] = test system: NCI-H23; experiment: Growth inhibition of human NCI-H23 cells assessed as cell growth at 10^-4 M after 48 hrs by SRB assay; conditions: NCI-H23, 48 h, read-out: Activity
[7] = test system: Malme-3M; experiment: Growth inhibition of human MALME-3M cells assessed as cell growth at 10^-5 M after 48 hrs by SRB assay; conditions: read-out: Activity
[8] = test system: CAKI-1; experiment: Growth inhibition of human CAKI-1 cells assessed as cell growth at 10^-7 M after 48 hrs by SRB assay; conditions: CAKI-1, 48 h, read-out: Activity
Procedure, shortened: (§1)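 Five-dose NCI panel protocol. Each dose (10^-4 to 10^-8 M, 10-fold steps) was given as 48 h continuous exposure, and protein was measured by SRB staining. Percentage growth at each level is [(Ti−Tz)/(C−Tz)]×100, where Tz is time-zero absorbance and C is untreated control.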

[9] = test system: NCI-H226; experiment: Growth inhibition of human NCI-H226 cells assessed as cell growth at 10^-7 M after 48 hrs by SRB assay; conditions: NCI-H226, 48 h, read-out: Activity
[10] = Growth inhibition of human BT549 cells assessed as cell growth at 10^-8 M after 48 hrs by SRB assay; conditions: BT-549, 48 h, read-out: Activity; procedure, shortened: as §1
[11] = test system: SW-620; experiment: Growth inhibition of human SW620 cells assessed as cell growth at 10^-6 M after 48 hrs by SRB assay; conditions: SW-620, 48 h, read-out: Activity
[12] = test system: SNB-75; experiment: Growth inhibition of human SNB75 cells assessed as cell growth at 10^-7 M after 48 hrs by SRB assay; conditions: SNB-75, 48 h, read-out: Activity
[13] = Growth inhibition of human SF539 cells assessed as cell growth at 10^-7 M after 48 hrs by SRB assay; conditions: SF-539, 48 h, read-out: Activity
[14] = Growth inhibition of human HOP92 cells assessed as cell growth at 10^-7 M after 48 hrs by SRB assay; conditions: HOP-92, 48 h, read-out: Activity
[15] = Growth inhibition of human EKVX cells assessed as cell growth at 10^-7 M after 48 hrs by SRB assay; conditions: read-out: Activity
[16] = test system: MCF7; experiment: Growth inhibition of human MCF7 cells assessed as cell growth at 10^-8 M after 48 hrs by SRB assay; conditions: MCF7, 48 h, read-out: Activity
[17] = test system: HOP-62; experiment: Cytotoxicity against human HOP62 cells after 48 hrs by SRB assay; conditions: HOP-62, 48 h
Procedure, shortened: (§2)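 NCI 60-cell-line panel of human tumour lines from nine cancer types. Continuous 48 h exposure at five 10-fold dilutions from 10^-4 to 10^-8 M, with 5-FU as positive control. SRB protein stain read spectrophotometrically at time zero, untreated control and each concentration. GI50, TGI and LC50 were derived from the [(Ti−Tz)/(C−Tz)]×100 growth relations, and out-of-range values are given as > or < the tested limits.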

[18] = test system: K562; experiment: Cytotoxicity against human K562 cells after 48 hrs by SRB assay; conditions: K562, 48 h; procedure, shortened: as §2
[19] = test system: CCRF-CEM; experiment: Cytotoxicity against human CCRF-CEM cells after 48 hrs by SRB assay; procedure, shortened: as §2
[20] = test system: DU-145; experiment: Growth inhibition of human DU145 cells assessed as cell growth at 10^-4 M after 48 hrs by SRB assay; conditions: DU-145, 48 h, read-out: Activity; procedure, shortened: as §1
[21] = Growth inhibition of human OVCAR4 cells assessed as cell growth at 10^-4 M after 48 hrs by SRB assay; conditions: OVCAR-4, 48 h, read-out: Activity
[22] = read-out: LC50 (the source's name)
[23] = read-out: pLC50 (the source's name) (converted)

**Q.** What does the source list for Cc1ccc(-c2nc3ccc(Cl)cc3c(=O)n2/N=C/c2ccccc2)cc1?
**A.** growth at 100 µM [1]: 10%; growth at 100 µM [2]: 15%; growth at 0.01 µM [3]: 97%; growth at 1 µM [4]: 86%; growth at 100 µM [5]: 42%; growth at 100 µM [6]: 51%; growth at 10 µM [7]: 43%; growth at 0.1 µM [8]: 76%; growth at 0.1 µM [9]: 82%; growth at 0.01 µM [10]: 100%; growth at 1 µM [11]: 89%; growth at 0.1 µM [12]: 81%; growth at 0.1 µM [13]: 97%; growth at 0.1 µM [14]: 89%; growth at 0.1 µM [15]: 79%; growth at 0.01 µM [16]: 93%; GI50 ([17]; read-out: GI50): 1980 nM; CC50 [17, 22]: 31.8 µM; TGI ([17]; read-out: TGI): 5.09 µM; GI50 ([17]; read-out: pGI50 (converted)): 2000 nM; CC50 [17, 23]: 31.6 µM; TGI ([17]; read-out: pTGI (converted)): 5.13 µM; GI50 ([18]; read-out: GI50): > 100 µM; LC50 ([18]; read-out: LC50): > 100 µM; TGI ([18]; read-out: TGI): > 100 µM; GI50 ([18]; read-out: pGI50 (converted)): > 100 µM; LC50 ([18]; read-out: pLC50 (converted)): > 100 µM; TGI ([18]; read-out: pTGI): > 100 µM; GI50 ([19]; read-out: GI50): > 100 µM; CC50 [19, 22]: > 100 µM; TGI ([19]; read-out: TGI): > 100 µM; GI50 ([19]; read-out: pGI50 (converted)): > 100 µM; CC50 [19, 23]: > 100 µM; TGI ([19]; read-out: pTGI): > 100 µM; growth at 100 µM [20]: 49%; growth at 100 µM [21]: 26%
